Three compounds from ChEMBL document CHEMBL1122688, “Antimycotic azoles. 7. Synthesis and antifungal properties of a series of novel triazol-3-ones” (1984) can be followed below.

For assay [1], the system named is Aspergillus fumigatus. Put plainly: In vitro antifungal activity against Aspergillus fumigatus. Format: functional. A digest of the protocol:
(§1)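 Fungal growth-inhibition screen (Godefroi method) against dermatophytes, yeasts, moulds and other fungi. The value is the lowest concentration (µg/mL) giving total inhibition of growth, tested up to 100 µg/mL.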

The test system of assay [2] is Candida albicans. In words: In vitro antifungal activity against Candida albicans. It is filed as functional. The procedure, abridged:
as §1

Assay [3] has as its system Candida tropicalis. In words: In vitro antifungal activity against Candida tropicalis. Format: functional. A digest of the protocol: as §1
In assay [4] the test system is Cryptococcus neoformans. Put plainly: In vitro antifungal activity against Cryptococcus neoformans. It is filed as functional. A digest of the protocol:
as §1

The subject of assay [5] is Microsporum canis. In words: In vitro antifungal activity against Microsporum canis. Format: functional. The procedure, abridged:
as §1

The nature of assay [6]: In vitro antifungal activity against Mucor sp. It is filed as functional. The procedure, abridged: as §1
For assay [7], the system named is Phialophora verrucosa. Put plainly: In vitro antifungal activity against Phialophora verrucosa. It is filed as functional. The procedure, abridged: as §1
Assay [8] has as its system Saprolegnia. Put plainly: In vitro antifungal activity against Saprolegnia sp. Format: functional. The procedure, abridged:
as §1

Assay [9] deals with Sporothrix schenckii. In words: In vitro antifungal activity against Sporothrix schenck ii. Format: functional. The procedure, abridged: as §1
Assay [10] deals with Trichophyton benhamiae. Put plainly: In vitro antifungal activity against Trichophyton mentagrophytes. It is filed as functional, Arthroderma benhamiae. The procedure, abridged: as §1
In assay [11] the test system is Trichophyton rubrum. In words: In vitro antifungal activity against Trichophyton rubrum. It is filed as functional. A digest of the protocol: as §1
The nature of assay [12]: In vivo activity against microsporosis guinea pig, measured as the ratio of animals cured/animals infected (C/I) at dose 20 mg/kg; C/I = 2/2. Format: functional.
The nature of assay [13]: In vivo activity against microsporosis guinea pig, measured as the ratio of animals cured/animals infected (C/I) at dose 10 mg/kg; C/I = 0/2. It is filed as functional.
Assay [14] in a line: In vivo activity against vaginal candidoses in rats, measured as the ratio of animals cured/animals infected (C/I) at dose 2.5 mg/kg; C/I = 0/2. It is filed as functional.
Assay [15] in a line: In vivo activity against vaginal candidoses in rats, measured as the ratio of animals cured/animals infected (C/I) at dose 10 mg/kg; C/I = 3/4. It is filed as functional.
Assay [16] concerns Rattus norvegicus. Put plainly: In vivo activity against vaginal candidoses in rats, measured as the ratio of animals cured/animals infected (C/I) at dose 1.25 mg/kg; C/I = 9/10. It is filed as functional.
Assay [17] can be described thus: In vivo activity against microsporosis guinea pig, measured as the ratio of animals cured/animals infected (C/I) at dose 10 mg/kg; C/I = 1/8. Format: functional.
A short description of assay [18]: In vivo activity against microsporosis guinea pig, measured as the ratio of animals cured/animals infected (C/I) at dose 2.5 mg/kg; C/I = 0/5. It is filed as functional.
Assay [19] can be described thus: In vivo activity against microsporosis guinea pig, measured as the ratio of animals cured/animals infected (C/I) at dose 1.25 mg/kg; C/I = 0/6. Format: functional.
Assay [20] can be described thus: In vivo activity against vaginal candidoses in rats, measured as the ratio of animals cured/animals infected (C/I) at dose 2.5 mg/kg; C/I = 9/10. Format: functional.
Assay [21] in a line: In vivo activity against vaginal candidoses in rats, measured as the ratio of animals cured/animals infected (C/I) at dose 0.63 mg/kg; C/I = 3/10. It is filed as functional.
A short description of assay [22]: In vivo activity against vaginal candidoses in rats, measured as the ratio of animals cured/animals infected (C/I) at dose 10 mg/kg; C/I = 6/6. Format: functional.
Assay [23] is described as follows: In vivo activity against microsporosis guinea pig, measured as the ratio of animals cured/animals infected (C/I) at dose 20 mg/kg; C/I = 1/6.

Turning to `Cc1nn(C)c(=O)n1-c1ccc(N2CCN(c3ccc(OC[C@@H]4COC(Cn5ccnc5)(c5ccc(Cl)cc5Cl)O4)cc3)CC2)cc1` (stereo partly specified), the Inhibition in [1] is 100 µg/mL; in assay [2], 100 µg/mL; in [3] it was more than 100 µg/mL; in assay [4] it was more than 100 µg/mL; in assay [5], 100 µg/mL; in assay [6], more than 100 µg/mL. Besides, the Inhibition was more than 100 µg/mL in [7]; more than 100 µg/mL in assay [8]; more than 100 µg/mL in [9]; 10 µg/mL in assay [10]; 100 µg/mL in assay [11]. The C/I ratio stood at 2 in assay [12], 0 in assay [13], 0 in assay [14] and 0.75 in assay [15].
Take `CCCn1ncn(-c2ccc(N3CCN(c4ccc(OC[C@@H]5COC(Cn6cncn6)(c6ccc(Cl)cc6Cl)O5)cc4)CC3)cc2)c1=O` (stereo partly specified): the Inhibition in assay [1] was more than 100 µg/mL; in [2] it was more than 100 µg/mL; in [3], 100 µg/mL; in assay [4], 100 µg/mL; in assay [5] it was more than 100 µg/mL; in assay [6], more than 100 µg/mL. The Inhibition in assay [7] is more than 100 µg/mL; in [8], more than 100 µg/mL; in assay [9], more than 100 µg/mL; in [10] it was 100 µg/mL; in assay [11], 1 µg/mL. The C/I ratio in assay [16] worked out at 0.9; in [17] it was 1; in assay [18], 0; in assay [19], 0; in [20], 9; in assay [21], 0.3. In addition, the C/I ratio in assay [22] was 6.
`CCCCn1ncn(-c2ccc(N3CCN(c4ccc(OC[C@@H]5COC(Cn6cncn6)(c6ccc(Cl)cc6Cl)O5)cc4)CC3)cc2)c1=O` (stereo partly specified): the Inhibition in assay [1], in assay [2], in assay [3], in [4], in assay [5] and in [6] was more than 100 µg/mL throughout. Moreover, the Inhibition in assay [7] was more than 100 µg/mL; in assay [8], more than 100 µg/mL; in [9], more than 100 µg/mL; in [10], 100 µg/mL; in [11], more than 100 µg/mL. Besides, the C/I ratio in [14] is reported as 0; in assay [23] it was 1.
